Results taken from ChEMBL document CHEMBL4339190, “2,6-Disubstituted imidazo[2,1-b][1,3,4]thiadiazole derivatives as potent staphylococcal biofilm inhibitors” (Eur J Med Chem, 2019).
Activity calls are given as the source filed them. The calls are words filed in the database; no cut-off is given here.

Assays:
Pseudomonas aeruginosa [1] = test: Antimicrobial activity against Pseudomonas aeruginosa ATCC 15442 assessed as growth inhibition of planktonic forms incubated for 24 hrs; assay type: organism-based; details: in vitro
Procedure, shortened: (§1)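 Broth microdilution in tryptic soy broth. Two-fold series 100 to 0.75 μg/mL made from a 1 mg/mL stock in 0.9% NaCl. Inoculum ~10⁶ cfu/mL taken from a 24 h culture, 37 °C 24 h.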

Pseudomonas aeruginosa [2] = test: Antibiofilm activity against Pseudomonas aeruginosa ATCC 15442 assessed as inhibition of biofilm formation at 100 ug/ml incubated for 24 hrs by crystal violet-staining based assay; assay type: functional; details: ATCC 15442, 24 h
Staphylococcus aureus [3] = test: Antibiofilm activity against Staphylococcus aureus ATCC 6538 incubated for 24 hrs by crystal violet-staining based assay; assay type: functional
Procedure, shortened: (§2)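 Biofilm prevention: 0.5 McFarland inoculum (2.5 µL) in 100 µL TSB with 2% w/v glucose, compound present from the start over 100–0.1 µg/mL, 37 °C 24 h. Washed with PBS, stained 0.1% w/v crystal violet 30 min, eluted with 33% v/v acetic acid, read at 570 nm. BIC50 (50% inhibition versus untreated control) derived by linear regression; triplicate, repeated at least twice.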

[4] = test system: Staphylococcus epidermidis; test: Antibiofilm activity against Staphylococcus epidermidis ATCC 12228 incubated for 24 hrs by crystal violet-staining based assay; assay type: functional; procedure, shortened: as §2
Bacteria = test: Inhibition of recombinant bacterial SrtA at 100 uM using 5-FAM/QXL 520 Sortase as substrate preincubated for 10 mins followed by substrate addition and measured every 5 mins for 60 mins by fluorescence assay
Procedure, shortened: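 FRET kit assay: 2.5 µg/ml recombinant SrtA, 4 µM fluorescent peptide substrate, compound at 100 µM in 1% DMSO. Compound and enzyme added first, then substrate. Fluorescence (Ex/Em 490/520 nm) recorded every 5 min for 60 min. Substrate without enzyme served as negative control and 4-(hydroxymercuri)benzoic acid as positive control.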

Escherichia coli [5] = test: Antibiofilm activity against Escherichia coli ATCC 25922 assessed as inhibition of biofilm formation at 100 ug/ml incubated for 24 hrs by crystal violet-staining based assay; assay type: functional; details: ATCC 25922, 24 h
Escherichia coli [6] = test: Antimicrobial activity against Escherichia coli ATCC 25922 assessed as growth inhibition of planktonic forms incubated for 24 hrs; assay type: organism-based; details: in vitro; procedure, shortened: as §1
[7] = test system: Staphylococcus epidermidis; test: Antimicrobial activity against Staphylococcus epidermidis ATCC 12228 assessed as growth inhibition of planktonic forms incubated for 24 hrs; assay type: organism-based; details: in vitro; procedure, shortened: as §1
Staphylococcus aureus [8] = test: Antimicrobial activity against Staphylococcus aureus ATCC 25923 assessed as growth inhibition of planktonic forms incubated for 24 hrs; assay type: organism-based; details: in vitro; procedure, shortened: as §1
Staphylococcus aureus [9] = test: Antibiofilm activity against Staphylococcus aureus ATCC 25923 incubated for 24 hrs by crystal violet-staining based assay; assay type: functional; procedure, shortened: as §2
Staphylococcus aureus [10] = test: Antimicrobial activity against Staphylococcus aureus ATCC 6538 assessed as growth inhibition of planktonic forms incubated for 24 hrs; assay type: organism-based; details: in vitro; procedure, shortened: as §1
Staphylococcus aureus [11] = test: Antibiofilm activity against 24 hrs preformed biofilm of Staphylococcus aureus ATCC 25923 assessed as dispersion of bacteria incubated for 24 hrs by crystal violet-staining based assay; assay type: functional, organism-based; details: ATCC 25923, 24 h
Procedure, shortened: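 Preformed biofilm: 0.5 McFarland suspension (2.5 µl) grown 24 h in TSB with 2% w/v glucose. Wells washed twice with PBS and refilled with fresh TSB, then compound added at graded concentrations starting at or above the planktonic MIC. Incubated a further 24 h at 37 °C, washed, heat-fixed 60 °C 1 h, 0.1% crystal violet 30 min, dye solubilized, A540. Percent inhibition versus untreated growth control; triplicate, repeated at least twice.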

Staphylococcus aureus [12] = test: Antibiofilm activity against Staphylococcus aureus ATCC 6538 assessed as inhibition of biofilm formation at 100 ug/ml incubated for 24 hrs by crystal violet-staining based assay; assay type: functional; details: ATCC 6538, 24 h
Staphylococcus aureus [13] = test: Antibiofilm activity against Staphylococcus aureus ATCC 25923 assessed as inhibition of biofilm formation at 100 ug/ml incubated for 24 hrs by crystal violet-staining based assay; assay type: functional; details: ATCC 25923, 24 h

SMILES | MIC (Pseudomonas aeruginosa [1]) | inhibition at 100 µg/mL (Pseudomonas aeruginosa [2]) | MBIC50 (Staphylococcus aureus [3]) | inhibition (Staphylococcus aureus [3]) | MBIC50 [4] | inhibition [4] | inhibition (Bacteria) | inhibition at 100 µg/mL (Escherichia coli [5]) | MIC (Escherichia coli [6]) | MIC [7] | MIC (Staphylococcus aureus [8]) | MBIC50 (Staphylococcus aureus [9]) | MBIC90 (Staphylococcus aureus [9]) | inhibition (Staphylococcus aureus [9]) | MIC (Staphylococcus aureus [10]) | IC50 (Staphylococcus aureus [11]) | inhibition at 100 µg/mL (Staphylococcus aureus [12]) | inhibition at 100 µg/mL (Staphylococcus aureus [13])
Br.COc1ccc(OC)c(-c2cn3nc(-c4c[nH]c5ccccc45)sc3n2)c1 | > 100 µg/mL | < 15% | 18.5 µM | Dose-dependent effect | 29.9 µM | Dose-dependent effect | inactive | < 15% | > 100 µg/mL | > 100 µg/mL | > 100 µg/mL | 1.2 µM | 36.5 µg/mL | Dose-dependent effect | > 100 µg/mL | 142 µg/mL | – | –
Cn1cc(-c2nn3cc(-c4ccccc4)nc3s2)c2cc(Cl)ccc21 | > 100 µg/mL | < 15% | – | – | 36.5 µM | Dose-dependent effect | – | < 15% | > 100 µg/mL | > 100 µg/mL | > 100 µg/mL | – | – | – | > 100 µg/mL | – | < 15% | < 15%
Br.Cn1cc(-c2nn3cc(-c4ccccc4)nc3s2)c2cc(Br)ccc21 | > 100 µg/mL | < 15% | – | – | 21.6 µM | Dose-dependent effect | – | < 15% | > 100 µg/mL | > 100 µg/mL | > 100 µg/mL | – | – | – | > 100 µg/mL | – | < 15% | < 15%
